From PubChem BioAssay AID624340 (The Scripps Research Institute Molecular Screening Center, 2012)
Where “and” joins values, the source holds several entries; their conditions need not be identical. Identical values can stand only once. Calls of active or inactive are those of the source.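 How the source made its calls: active means IC50 at or below 10 µM; inactive means IC50 above 10 µM.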

molecular target: Insulin-degrading enzyme (Homo sapiens) (UniProt P14735); assay: IDE inhibition with fluorogenic peptide, late-stage follow-up, artefact control for IDE inhibitor project, biochemical, FRET1 substrate, fluorescence, round 2 (AID 624340); conditions: recombinant WT IDE
Sequence (P14735 whole entry, looked up): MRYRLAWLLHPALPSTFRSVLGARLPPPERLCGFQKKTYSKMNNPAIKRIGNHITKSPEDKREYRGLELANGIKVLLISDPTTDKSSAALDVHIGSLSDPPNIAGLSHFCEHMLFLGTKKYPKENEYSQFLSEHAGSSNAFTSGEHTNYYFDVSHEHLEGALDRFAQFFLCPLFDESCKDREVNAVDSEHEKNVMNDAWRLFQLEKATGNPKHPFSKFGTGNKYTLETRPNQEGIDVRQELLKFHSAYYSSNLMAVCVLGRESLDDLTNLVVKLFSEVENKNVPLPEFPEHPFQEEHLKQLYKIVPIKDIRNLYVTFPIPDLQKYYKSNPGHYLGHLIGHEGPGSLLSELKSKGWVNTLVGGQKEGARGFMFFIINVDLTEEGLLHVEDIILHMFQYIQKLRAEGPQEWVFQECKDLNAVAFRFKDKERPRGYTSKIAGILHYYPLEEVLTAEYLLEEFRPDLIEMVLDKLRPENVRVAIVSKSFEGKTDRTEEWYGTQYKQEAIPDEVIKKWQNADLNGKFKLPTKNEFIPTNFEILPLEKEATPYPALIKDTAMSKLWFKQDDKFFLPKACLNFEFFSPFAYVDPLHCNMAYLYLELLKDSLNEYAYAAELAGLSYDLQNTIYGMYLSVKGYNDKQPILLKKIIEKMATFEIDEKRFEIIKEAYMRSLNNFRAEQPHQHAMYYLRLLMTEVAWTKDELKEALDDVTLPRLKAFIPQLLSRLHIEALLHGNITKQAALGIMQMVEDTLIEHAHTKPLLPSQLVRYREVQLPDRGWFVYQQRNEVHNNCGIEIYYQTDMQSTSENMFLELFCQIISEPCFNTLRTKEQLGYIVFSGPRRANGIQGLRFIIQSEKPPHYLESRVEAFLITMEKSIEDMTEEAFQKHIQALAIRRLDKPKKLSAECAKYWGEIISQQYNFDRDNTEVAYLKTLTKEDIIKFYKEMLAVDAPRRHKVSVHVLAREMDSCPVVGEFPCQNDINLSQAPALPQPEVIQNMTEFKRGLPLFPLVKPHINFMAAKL
Outline: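 Read-out basis – IC50 from sigmoidal fit of initial-rate percent activity · Test system – recombinant WT IDE · Repeats – triplicate · Buffer or medium – pH 7.4 HEPES, NaCl, MgCl2, BSA buffer · Schedule – kinetic read every 2 min over 2 h, 22 °C · Control set – DMSO-only wells as 100%, no-enzyme wells as 0% · Signal – fluorescence at 335/385 nm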

Compound | IC50
O=C(c1ccc(Oc2ccc(F)cc2)cc1)N1CCN(C(=O)C2COc3ccccc3O2)CC1 (stereo not given) | > 100 µM (inactive)
COc1cc(C(=O)N2CCN(C(=O)C3COc4ccccc4O3)CC2)cc(Cl)c1OC (stereo not given) | > 100 µM (inactive)
O=C(c1ccc2nc(C(F)(F)F)[nH]c2c1)N1CCN(C(=O)C2COc3ccccc3O2)CC1 (stereo not given) | inactive
Cc1ccc(-c2nnc(SCc3nc4ccccc4[nH]3)n2Cc2ccco2)cc1 | > 100 µM (inactive)
CC(=O)Nc1ccccc1C(=O)N1CCN(C(=O)C2COc3ccccc3O2)CC1 (stereo not given) | inactive
COc1ccc(C(=O)N2CCN(C(=O)COc3ccc(Cl)cc3)CC2)cc1OC | > 100 µM (inactive)
COc1ccc(C(=O)N2CCN(C(=O)CCc3c[nH]c4ccccc34)CC2)cc1OC | > 100 µM (inactive)
COc1ccc(C(=O)N2CCN(C(=O)C3CC(=O)N(c4ccccc4)C3)CC2)cc1OC (stereo not given) | > 100 µM (inactive)
COc1ccc(C(=O)N2CCN(C(=O)COc3ccc(C)cc3)CC2)cc1OC | > 100 µM (inactive)
O=C(c1ccc(Oc2ccccc2)cc1)N1CCN(C(=O)C2COc3ccccc3O2)CC1 (stereo not given) | > 100 µM (inactive)
c1coc(Cn2c(SCc3nc4ccccc4[nH]3)nnc2-c2cnccn2)c1 | > 100 µM (inactive)
COc1cccc(C(=O)N2CCN(C(=O)C3COc4ccccc4O3)CC2)c1 (stereo not given) | inactive

The next lines start with the values.

IC50 | Compound
> 100 µM (inactive) | c1coc(Cn2c(SCc3nc4ccccc4[nH]3)nnc2-c2cccs2)c1
5.89 µM and > 100 µM (inactive) | COc1ccc(C(=O)N2CCN(C(=O)C3COc4ccccc4O3)CC2)cc1 (stereo not given)
> 100 µM (inactive) | O=C(c1ccc(OCC2CCCO2)cc1)N1CCN(C(=O)C2COc3ccccc3O2)CC1 (stereo not given)
> 100 µM (inactive) | Cc1nc(COc2ccc(C(=O)N3CCN(C(=O)C4COc5ccccc5O4)CC3)cc2)cs1 (stereo not given)
> 100 µM (inactive) | Clc1ccc(COCc2nnc(SCc3nc4ccccc4[nH]3)n2Cc2ccco2)cc1
> 100 µM (inactive) | CCOc1ccc(C(=O)N2CCN(C(=O)C3COc4ccccc4O3)CC2)cc1 (stereo not given)
> 100 µM (inactive) | COc1ccc(C(=O)N2CCN(C(=O)C(c3ccccc3)c3ccccc3)CC2)cc1OC
> 100 µM (inactive) | Cc1ccc(COCc2nnc(SCc3nc4ccccc4[nH]3)n2Cc2ccco2)cc1
> 100 µM (inactive) | c1ccc(-c2nnc(SCc3nc4ccccc4[nH]3)n2Cc2ccco2)nc1
> 100 µM (inactive) | c1coc(Cn2c(SCc3nc4ccccc4[nH]3)nnc2-c2ccco2)c1
> 100 µM (inactive) | c1ccc(-c2nnc(SCc3nc4ccccc4[nH]3)n2Cc2ccco2)cc1
> 100 µM (inactive) | COc1ccc(OCC(=O)N2CCN(C(=O)c3ccc(OC)c(OC)c3)CC2)cc1
> 100 µM (inactive) | COc1ccc(C(=O)N2CCN(C(=O)COc3ccccc3)CC2)cc1OC
